ChEMBL document CHEMBL4715695, “Adamantyl-tethered-biphenylic compounds induce apoptosis in cancer cells by targeting Bcl homologs” (Bioorg Med Chem Lett, 2016)
Active and inactive are the calls of the source. The calls are words filed in the database; no cut-off is given here.

How the values were obtained:
L02 = assay: Cytotoxicity against human L02 cells assessed as reduction in cell viability measured upto 72 hrs by MTT assay; assay type: cell-based; settings: l02, 72 h
HepG2 [1] = assay: Cytotoxicity against human HepG2 cells assessed as reduction in cell viability measured upto 72 hrs by MTT assay; assay type: functional, cell-based; settings: for IC50: HepG2, 72 h
Method in brief: (§1)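 HCC cells plated at 2.5 × 10^4/mL in triplicate and exposed to a range of compound concentrations. Proliferation was read by MTT at 24, 48 and 72 h.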

HepG2 [2] = assay: Induction of apoptosis in human HepG2 cells assessed as upregulation of Bcl-xl expression measured upto 48 hrs by Western blot analysis; assay type: functional, cell-based; settings: time hrs <=48, in the assay text read “downregulation” for “upregulation”, TDE = time-dependent effect
Method in brief: (§2)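 HepG2 cells were exposed to compound and harvested at 0, 12, 18, 24 and 48 h. Bcl-2 and Bcl-xL levels were detected by western blot, with β-actin as loading control.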

MDA-MB-231 [3] = assay: Induction of apoptosis in human MBA-MB-231 cells assessed as upregulation of Bcl-xl expression measured upto 48 hrs by Western blot analysis; assay type: functional, cell-based; settings: time hrs <=48, in the assay text read “downregulation” for “upregulation”
Method in brief: (§3)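 Bcl-2 and Bcl-xL levels in MDA-MB-231 cells after compound treatment were assessed by western blot, with β-actin as loading control.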

HepG2 [4] = assay: Induction of cell cycle arrest in human HepG2 cells assessed as increase in accumulation of SubG1 phase incubated for 48 hrs by propidium iodide staining based flow cytometry analysis; assay type: functional; settings: dose 10-40 µM
Method in brief: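 HepG2 cells were treated at 0, 10, 20 and 40 µM for 48 h, then ethanol-fixed and stained with propidium iodide. Cell cycle distribution, including the subG1 fraction, was analysed by flow cytometry.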

HepG2 [5] = assay: Induction of apoptosis in human HepG2 cells assessed as decrease in cyclin-D1 measured upto 48 hrs by Western blot analysis; assay type: functional, cell-based; settings: time hrs <=48
Method in brief: (§4)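 Lysates of compound-treated HepG2 cells were immunoblotted for procaspase-3, PARP, survivin and cyclin D1. Full-length PARP is 116 kDa; cleavage yields 85 and 24 kDa fragments.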

HepG2 [6] = assay: Induction of apoptosis in human HepG2 cells assessed as decrease in full length PARP measured upto 48 hrs by Western blot analysis; assay type: functional, cell-based; settings: time hrs <=48, TDE = time-dependent effect; method in brief: as §4
HepG2 [7] = assay: Induction of apoptosis in human HepG2 cells assessed as decrease in survivin measured upto 48 hrs by Western blot analysis; assay type: functional, cell-based; settings: time hrs <=48; method in brief: as §4
HepG2 [8] = assay: Antiproliferative activity in human HepG2 cells transfected with Bcl2 siRNA assessed as reduction in cell growth at 10 to 50 uM incubated for 24 hrs by MTT assay; assay type: functional, cell-based; settings: dose 10-50 µM
Method in brief: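 HepG2 cells were transfected with Bcl-2 siRNA, with control siRNA-transfected cells as the comparator. Cells were then exposed to graded compound doses, and proliferation was measured by MTT.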

HepG2 [9] = assay: Induction of apoptosis in human HepG2 cells assessed as upregulation of Bcl-2 expression measured upto 48 hrs by Western blot analysis; assay type: functional, cell-based; settings: time hrs <=48, in the assay text read “downregulation” for “upregulation”, TDE = time-dependent effect; method in brief: as §2
HepG2 [10] = assay: Induction of apoptosis in human HepG2 cells assessed as increase in PARP cleavage measured upto 48 hrs by Western blot analysis; assay type: functional, cell-based; settings: time hrs <=48, TDE = time-dependent effect; method in brief: as §4
HepG2 [11] = assay: Induction of apoptosis in human HepG2 cells assessed as increase in pro-caspase 3 activation measured upto 48 hrs by Western blot analysis; assay type: functional, cell-based; settings: time hrs <=48, TDE = time-dependent effect; method in brief: as §4
MDA-MB-231 [12] = assay: Induction of apoptosis in human MBA-MB-231 cells assessed as upregulation of Bcl-2 expression measured upto 48 hrs by Western blot analysis; assay type: functional, cell-based; settings: time hrs <=48, TDE = time-dependent effect, in the assay text read “downregulation” for “upregulation”; method in brief: as §3
Hep 3B2 = assay: Cytotoxicity against human Hep3B cells assessed as reduction in cell viability measured upto 72 hrs by MTT assay; assay type: functional, cell-based; settings: dose 10-50 µM, time hrs <=72; method in brief: as §1
Huh-7 = assay: Cytotoxicity against human HuH-7 cells assessed as reduction in cell viability measured upto 72 hrs by MTT assay; assay type: functional, cell-based; settings: dose 10-50 µM, time hrs <=72; method in brief: as §1

SMILES	Activity (L02)	IC50 (HepG2 [1])	other results
COc1ccc(-c2ccc(C(F)(F)F)cc2)cc1C12CC3CC(CC(C3)C1)C2	Non-Toxic	> 50 µM	
COc1ccc(-c2c(F)cc(F)c(OC)c2F)cc1C12CC3CC(CC(C3)C1)C2	Non-Toxic	> 50 µM	
COc1ccc(-c2cccc(O)c2)cc1C12CC3CC(CC(C3)C1)C2	Non-Toxic	26.1 µM	Activity (HepG2 [2]): Tde; Activity (MDA-MB-231 [3]): Active; Activity (HepG2 [4]): Dose-dependent effect; Activity (HepG2 [5]): Active; Activity (HepG2 [6]): Tde; Activity (HepG2 [7]): Active; inhibition (HepG2 [8]): inactive; Activity (HepG2 [9]): Tde; Activity (HepG2 [10]): Tde; Activity (HepG2 [11]): Tde; Activity (MDA-MB-231 [12]): Tde
COc1ccc(-c2ccccc2)cc1C12CC3CC(CC(C3)C1)C2	Non-Toxic	> 50 µM	
COc1ccc(-c2ccccc2Cl)cc1C12CC3CC(CC(C3)C1)C2	Toxic	21.9 µM	
COc1ccc(-c2ccc(C(=O)N3CCCCC3)cc2)cc1C12CC3CC(CC(C3)C1)C2	Non-Toxic	> 50 µM	
COc1cccc(-c2ccc(OC)c(C34CC5CC(CC(C5)C3)C4)c2)c1	Non-Toxic	> 50 µM	
COc1ccc(-c2ccc(Cl)c(C(F)(F)F)c2)cc1C12CC3CC(CC(C3)C1)C2	Non-Toxic	> 50 µM	
COc1ccc(-c2cccc3ccccc23)cc1C12CC3CC(CC(C3)C1)C2	Non-Toxic	46.2 µM	
COc1ccc(C2=Cc3ccccc3C2)cc1C12CC3CC(CC(C3)C1)C2	Toxic	6.9 µM	
CC1(C)CCC(c2ccc(Cl)cc2)=C(CN2CCN(c3ccc(C(=O)NS(=O)(=O)c4ccc(N[C@H](CCN5CCOCC5)CSc5ccccc5)c(S(=O)(=O)C(F)(F)F)c4)cc3)CC2)C1			Activity (HepG2 [1]; time hrs <=72): Dose-dependent effect; Activity (Hep 3B2): Dose-dependent effect; Activity (Huh-7): Dose-dependent effect
COc1ccc(-c2ccccc2C#N)cc1C12CC3CC(CC(C3)C1)C2	Non-Toxic	> 50 µM	
COc1ccc(-c2ccccc2F)cc1C12CC3CC(CC(C3)C1)C2	Non-Toxic	> 50 µM	
COc1ccc(-c2cccc(Cl)c2)cc1C12CC3CC(CC(C3)C1)C2	Non-Toxic		
COc1ccc(-c2ccccc2C)cc1C12CC3CC(CC(C3)C1)C2	Non-Toxic	49.1 µM	
